Data set [1] has as its system HUVEC. The data set can be described thus: Disruption of preestablished capillary like tubes in HUVEC cells at 25 uM incubated for 16 hrs by matrigel based bright field microscopic analysis. The note with it: Homo sapiens. In kind it is functional, cell-based.
For data set [2], the target named is T1, Ribosyldihydronicotinamide dehydrogenase [quinone] (Homo sapiens) (UniProt P16083).
T1 sequence (whole entry): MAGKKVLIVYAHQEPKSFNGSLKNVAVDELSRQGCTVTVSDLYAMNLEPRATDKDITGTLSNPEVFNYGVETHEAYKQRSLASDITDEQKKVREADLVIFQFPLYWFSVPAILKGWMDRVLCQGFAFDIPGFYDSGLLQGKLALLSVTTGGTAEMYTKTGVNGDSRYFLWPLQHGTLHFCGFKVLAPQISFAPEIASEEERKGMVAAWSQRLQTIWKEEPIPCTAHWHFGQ
The data set can be described thus: Inhibition of human recombinant NQO2 at upto 100 uM. The note with it: dose microM <=100.

Data set [3] deals with HUVEC. In words: Antivascular activity against HUVEC cells assessed as inhibition of capillary like tube formation at 25 uM incubated for 16 hrs by matrigel based bright field microscopic analysis. In kind it is functional, cell-based. The note with it: Homo sapiens. In outline:
(§1)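 Tube formation: HUVECs (25×10^3 per well) plated onto gelled Matrigel together with DMSO or test agent (0.5, 1, 2 μM or 25 μM). After 16 h, tube networks were examined by bright-field microscopy at 4×. Three independent experiments.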

The target in data set [4] is T2, Tubulin (Homo sapiens) (UniProt P68371+Q9H4B7+P0DPH7+P68366+Q13509+Q71U36+P04350+Q3ZCM7+P07437+P68363+Q9BQE3+Q6PEY2+Q13885+Q9BVA1+Q9BUF5). The data set can be described thus: Inhibition of tubulin (unknown origin) polymerization assessed as reduction in microtubule formation by measuring reduction in absorbance at 10 uM measured every minute for 1 hr in presence of GTP by microplate reader analysis. In kind it is protein-complex assay. In outline: (§2)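 Cell-free turbidity assay: purified bovine tubulin diluted to 60 μM in polymerization buffer with 1 mM GTP, mixed on ice with DMSO or test agent (final 5, 10, 20 μM). […] A350 read every 1 min for 60 min at 37 °C; ΔA calculated relative to time zero.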

In data set [5] the test system is HepG2. In words: Cytotoxicity against human HepG2 cells assessed as inhibition of colony formation at 0.5 to 1 uM incubated for 14 days by methylene blue staining based clonogenic assay. In kind it is functional, cell-based. The conditions noted are these: dose 0.5-1 µM, time 14.0 day. In outline: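 Clonogenic survival: HepG2 seeded as single cells at 1000/well and left 10-12 h to adhere. Treated with DMSO or a concentration range for 14 days, with compound added once. Colonies fixed in 70% ethanol, stained with 0.5% methylene blue, and colonies of ≥50 cells counted. Surviving fraction = treated CFE/control CFE. Three independent experiments.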

Data set [6] deals with HepG2. In words: Induction of reversible mitotic arrest in human HepG2 cells assessed as restoration of cell population in G2/M phase at 2 to 5 uM treated for 24 hrs followed by replacement with fresh medium without compound and further incubated for 24 hrs by PI staining based flow cytometry. The conditions noted are these: dose 2-5 µM. In kind it is functional. In outline: (§3)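 HepG2 cells (5×10^5 per dish) treated 24 h, then medium replaced with compound-free medium for a further 24 h. Cells then ethanol-fixed and stained with PI/RNase A for 30 min at 37 °C. 10 000 cells analyzed by flow cytometry; phase percentages by Watson model. Compared with control by one-way ANOVA/Dunnett's.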
For orientation: In flow cytometry, cells or beads pass a laser one at a time.

The subject of data set [7] is HepG2. In words: Induction of cell cycle arrest in human HepG2 cells assessed as increase in sub-G0/G1 cell population at 2 uM measured after 24 hrs by PI staining based flow cytometry. In kind it is functional.
Data set [8] relates to HUVEC. The data set can be described thus: Induction of actin disruption in HUVEC cells assessed as thicker and brighter actin fibers at 0.5 to 1 uM incubated for 24 hrs by phalloidin-Atto 488 staining based inverted microscopy. In kind it is cell-based. The conditions noted are these: Homo sapiens, dose 0.5-1 µM. In outline: (§4)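 HUVECs (2×10^4) adhered overnight on glass slides, no Matrigel. Treated 24 h with 0.5 or 1 μM; colchicine 0.1 μM as positive control. Fixed in 10% formalin, permeabilized with Triton X-100, blocked. Stained with anti-α-tubulin plus Cy5 secondary, phalloidin-Atto 488 for F-actin, and DAPI. Imaged by inverted fluorescence microscopy at 63×. Three independent experiments.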

The subject of data set [9] is SNU-423. In words: Induction of apoptosis in human SNU-423 cells assessed as necrotic cells at 1 uM incubated for 24 hrs by Annexin V-APC/PI staining based flow cytometry (reference value: 5.74 %). In kind it is functional.
The test system of data set [10] is HUVEC. The data set can be described thus: Antivascular activity against HUVEC cells assessed as inhibition of capillary like tube formation incubated for 16 hrs by matrigel based bright field microscopic analysis. The note with it: Homo sapiens, dose 2.0 µM. In kind it is functional, cell-based. In outline:
as §1

Data set [11] deals with HUVEC. The data set can be described thus: Disruption of preestablished capillary like tubes in HUVEC cells assessed as formation of short distorted tubes at 1 to 2 uM incubated for 16 hrs by matrigel based bright field microscopic analysis. In kind it is functional, cell-based. The note with it: Homo sapiens, dose 1-2 µM.
Data set [12] has as its target T2, Tubulin (Homo sapiens). In words: Induction of microtubule disruption in HUVEC cells assessed as shortened microtubules with outer blebbing filled with tubulin at 0.5 to 1 uM incubated for 24 hrs by immunofluorescence based inverted microscopy. In kind it is cell-based. The note with it: dose 0.5-1 µM. In outline:
as §4

The test system of data set [13] is SNU-423. In words: Induction of apoptosis in human SNU-423 cells assessed as viable cells at 1 uM incubated for 24 hrs by Annexin V-APC/PI staining based flow cytometry (reference value: 92.7 %). In kind it is functional. The note with it: read-out: Activity.
The test system of data set [14] is HepG2. The data set can be described thus: Induction of cell cycle arrest in human HepG2 cells assessed as decrease in cell proportion at G0/G1 phase at 25 uM measured after 24 hrs by PI staining based flow cytometry. In kind it is functional.
Data set [15] deals with T2, Tubulin (Homo sapiens). In words: Inhibition of tubulin (unknown origin) polymerization assessed as reduction in microtubule formation by measuring reduction in absorbance measured every minute for 1 hr in presence of GTP by microplate reader analysis. The note with it: dose 5-20 µM. In kind it is protein-complex assay. In outline:
as §2

Data set [16] relates to HUVEC. In words: Disruption of preestablished capillary like tubes in HUVEC cells assessed as rounded and retracted cells at 0.5 to 1 uM incubated for 16 hrs by matrigel based inverted microscopy. The note with it: Homo sapiens, dose 0.5-1 µM.
Data set [17] relates to HUVEC. In words: Disruption of preestablished capillary like tubes in HUVEC cells assessed as decrease in tube junctions at 1 to 2 uM incubated for 16 hrs by matrigel based bright field microscopic analysis. In kind it is functional, cell-based. The conditions noted are these: Homo sapiens, dose 1-2 µM.
The test system of data set [18] is HepG2. In words: Induction of reversible mitotic arrest in human HepG2 cells assessed as increase in cell population in sub-G0/G1 phase at 2 to 5 uM treated for 24 hrs followed by replacement with fresh medium without compound and further incubated for 24 hrs by PI staining based flow cytometry. In kind it is functional. The conditions noted are these: dose 2-5 µM. In outline:
as §3

The test system of data set [19] is SNU-423. The data set can be described thus: Induction of apoptosis in human SNU-423 cells assessed as early apoptotic cells at 1 uM incubated for 24 hrs by Annexin V-APC/PI staining based flow cytometry (reference value: 0.94 %). In kind it is functional.
Data set [20] has as its system HepG2. In words: Induction of reversible mitotic arrest in human HepG2 cells assessed as restoration of cell population in G0/G1 phase at 2 to 5 uM treated for 24 hrs followed by replacement with fresh medium without compound and further incubated for 24 hrs by PI staining based flow cytometry. The note with it: dose 2-5 µM. In kind it is functional. In outline:
as §3

The subject of data set [21] is HUVEC. In words: Disruption of preestablished capillary like tubes in HUVEC cells incubated for 16 hrs by matrigel based bright field microscopic analysis. The conditions noted are these: Homo sapiens, dose 0.5-10 µM. In kind it is functional, cell-based.
Data set [22] relates to SNU-423. In words: Induction of apoptosis in human SNU-423 cells assessed as viable cells at 0.5 uM incubated for 24 hrs by Annexin V-APC/PI staining based flow cytometry (reference value: 92.7 %). In kind it is functional. The note with it: read-out: Activity.
A short description of data set [23]: Antiproliferative activity against human THLE-3 cells assessed as inhibition of cell proliferation incubated for 24 hrs followed by 72 hrs of compound-free incubation by Sulforhodamine B assay. In kind it is toxicity, cell-based. In outline: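 SRB growth assay: cells seeded overnight (HepG2 3000, SNU423 2000, MDA-MB-231 1500, MCF-7 2500, A549 1000, HCT116 1000, THLE-3 4000 cells/well), then exposed to a concentration range for 96 h, or 24 h followed by 72 h drug-free. DMSO ≤0.3%. TCA fixation, 0.4% SRB staining, OD at 510 nm. Growth % = OD test/OD control ×100. IC50 from four-parameter fit; at least three independent experiments.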
On the technique in general: The SRB assay estimates cell density from bound dye.

Data set [24] concerns SNU-423. In words: Induction of apoptosis in human SNU-423 cells assessed as late apoptotic cells at 0.5 uM incubated for 24 hrs by Annexin V-APC/PI staining based flow cytometry (reference value: 0.83 %). In kind it is functional.
Data set [25] has as its system HepG2. In words: Induction of reversible mitotic arrest in human HepG2 cells assessed as restoration of cell population in S phase at 2 to 5 uM treated for 24 hrs followed by replacement with fresh medium without compound and further incubated for 24 hrs by PI staining based flow cytometry. In kind it is functional. The conditions noted are these: dose 2-5 µM. In outline: as §3

The subject of data set [26] is HUVEC. In words: Cytotoxicity against HUVEC cells assessed as reduction in cell proliferation at upto 10 uM incubated for 24 hrs by Sulforhodamine B assay. In kind it is toxicity, cell-based. The note with it: human. In outline: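 HUVECs plated without Matrigel at 4000 cells/well, allowed to attach overnight, then exposed to a concentration range for 24 h. Growth read by SRB: TCA fixation, 0.4% SRB dye, OD at 510 nm, expressed as % of DMSO control. Mean ± SEM of three independent experiments.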

Data set [27] concerns SNU-423. The data set can be described thus: Induction of apoptosis in human SNU-423 cells assessed as early apoptotic cells at 0.5 uM incubated for 24 hrs by Annexin V- APC/PI staining based flow cytometry (reference value: 0.94 %). In kind it is functional.

Calls of active or inactive are those of the source. No cut-off for these calls is given here.

In the case of `O=c1[nH]c(-c2ccc(F)cc2)cc2cc(F)ccc12`, the result in the data set on HUVEC [1] and in the data set with HUVEC [3] was inactive. Also, in data set [2], the inhibition result was “inactive”.
Turning to `COC(=O)Nc1nc2cc(C(=O)c3cccs3)ccc2[nH]1`, at Tubulin (Homo sapiens) [4], the inhibition result is “Active”.
For `O=c1[nH]c(-c2cccc(F)c2)cc2cc(F)ccc12`, the inhibition result in the data set on HepG2 [5] and at Tubulin (Homo sapiens) [15] was “Active” in each case. Moreover, the outcome with HepG2 [6], in the data set on HepG2 [7], in the data set on HUVEC [8], with HUVEC [11], on Tubulin (Homo sapiens) [12] and in the data set on HepG2 [14] was Active. For the same compound, the outcome in the data set with HUVEC [16], in the data set on HUVEC [17], in the data set on HepG2 [18], with HepG2 [20] and with HepG2 [25] was Active. The Activity in the data set on SNU-423 [9] was 12.1%; with HUVEC [10], “Dose-Dependent Effect”; in the data set on SNU-423 [19], 15.1%; with HUVEC [21] it was “Dose-Dependent Effect”; in the data set with SNU-423 [24], 6.47%; in the data set with HUVEC [26], “Non-Toxic”. Besides, in the data set on SNU-423 [27], the Activity turned out to be 5.95%. In addition, the viability at 1 µM in the data set with SNU-423 [13] was found to be 60.4%. Also, the inhibition entry in data set [2] is “inactive”. The viability at 0.5 µM with SNU-423 [22] stood at 76%. For the same compound, the IC50 at 24 h in data set [23] is more than 25 µM.
As for `COc1ccc(-c2cc3cc(F)ccc3c(=O)[nH]2)cc1`, the inhibition result in data set [2] is “inactive”.
Take `CC(=O)O[C@H]1C(=O)[C@@]2(C)[C@H]([C@H](OC(=O)c3ccccc3)[C@]3(O)C[C@H](OC(=O)[C@H](O)[C@@H](NC(=O)c4ccccc4)c4ccccc4)C(C)=C1C3(C)C)[C@]1(OC(C)=O)CO[C@@H]1C[C@@H]2O`: the inhibition entry at Tubulin (Homo sapiens) [4] is “inactive”.

As a reminder, the IC50 is the concentration that inhibits the measured activity by half.
